Assay results reported in PMC9998351 (Steroids, 2023).
Several values for one entry are separate records, joined by “and”; a condition that tells them apart may be missing. Equal values may be shown once.

Columns and labels:
Type in all cases: in vivo
[1] = Oral pharmacokinetics and bioavailability in rats; details: for Vd/F: Vz/F; for AUC(0-t): AUClast
Procedure, shortened: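 Sprague Dawley rats (8–12 wk, 3/sex/group, catheterised jugular vein) got one oral gavage dose of 10 or 50 mg/kg. Dose was a solution in cremophor:ethanol:saline (1:1:8), pH 4.0, at 10 ml/kg. EDTA plasma was collected at 5, 15, 30 min, 1, 2, 4, 6 and 24 h, precipitated with acetonitrile, and quantified by LC-MS/MS against abiraterone internal standard. Noncompartmental parameters; bioavailability from oral AUClast versus IV.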

[2] = Intravenous pharmacokinetics in rats; details: for Cmax/D / Tmax / AUCinf / AUClast / C0 / CL / Cmax / T1/2 / Vss / Vz / AUC(0-inf) / AUC(0-t) / clearance / half-life / Vd: 1 mg/kg IV; for AUC(0-inf): AUCinf; for AUC(0-t): AUClast; for clearance: CL
Procedure, shortened: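 Single 1 mg/kg IV dose to jugular-vein-catheterised Sprague Dawley rats (8–12 wk, 3/sex), given in cremophor:ethanol:saline (1:1:8), pH 4.0 (acetic acid), at 10 ml/kg. EDTA blood was taken at 5, 15, 30 min, 1, 2, 4, 6 and 24 h for plasma. Plasma was prepared by acetonitrile precipitation and aqueous dilution, then run on LC-MS/MS (positive ESI, MRM 439.2>371.2, abiraterone internal standard). Noncompartmental PK.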

male Nude mice = experiment: Chronic dosing toxicity in male nude mice; details: male nude mice
[3] = Chronic dosing toxicity in male nude mice; details: male, Nude, mouse, in vivo, ip
[4] = male, Sprague Dawley, rat, plasma, po, 10 mg/kg, male rats, 10 mg/kg PO, GeoMean
[5] = male, Sprague Dawley, rat, plasma, po, 10 mg/kg, male rats, 10 mg/kg PO, individual rat
[6] = male, Sprague Dawley, rat, plasma, po, 50 mg/kg, male rats, 50 mg/kg PO, GeoMean
[7] = male, Sprague Dawley, rat, plasma, po, 50 mg/kg, male rats, 50 mg/kg PO, individual rat
[8] = female rats, individual rat, 1 mg/kg
[9] = female, Sprague Dawley, rat, plasma, iv, 1 mg/kg, female rats, GeoMean
[10] = female, Sprague Dawley, rat, plasma, iv, 1 mg/kg, female rats, individual rat
[11] = male rats, individual rat, 1 mg/kg
[12] = male, Sprague Dawley, rat, plasma, iv, 1 mg/kg, male rats, GeoMean (third rat excluded)

C[C@]12CC[C@H](n3ccnc3)CC1=CC[C@@H]1[C@@H]2CC[C@]2(C)C(n3cnc4ccccc43)=CC[C@@H]12 [Compound 2, 3β-(1H-imidazole-1-yl)-17-(1H-benzimidazole-1-yl)-androsta-5,16-diene]
Tmax [1, 4]: 6 h | Tmax [1, 5]: 6 h | Vd/F [1, 4]: 12.6 L/kg | Vd/F [1, 5]: 12.4 L/kg | AUC(0-t) [1, 6]: 56.2 µg·h/mL | AUC(0-t) [1, 7]: 39.7 µg·h/mL | CL/F ([1]; male, Sprague Dawley, rat, plasma, po, 50 mg/kg, CL/F, male rats, 50 mg/kg PO, GeoMean): 0.103 L/h/kg | Cmax [1, 6]: 2.73 µg/mL | Cmax [1, 7]: 1.87 µg/mL | Tmax [1, 6]: 9.52 h | Vd/F [1, 6]: 14.6 L/kg | Vd/F [1, 7]: 14.4 L/kg | Extrapolated percentage of AUC0-inf ([1]; rats, PO dosing, text (and beyond)): 17–82% | Cmax/D ([2]; female rats, GeoMean): 311 ng/mL/mg/kg | Tmax ([2]; female rats, individual rat): 0.0833 h | AUCinf [2, 8]: 199 µg·min/mL and 171 µg·min/mL | AUClast [2, 8]: 140 µg·min/mL and 126 µg·min/mL | C0 [2, 8]: 0.342 µg/mL and 0.418 µg/mL | CL [2, 8]: 0.302 L/h/kg and 0.351 L/h/kg | Cmax [2, 8]: 0.291 µg/mL and 0.35 µg/mL | Cmax/D [2, 8]: 296 ng/mL/mg/kg and 291 ng/mL/mg/kg and 350 ng/mL/mg/kg | T1/2 [2, 8]: 15.0 h and 13.8 h | Tmax [2, 8]: 0.25 h and 0.0833 h | Vss [2, 8]: 5.99 L/kg and 6.31 L/kg | Vz [2, 8]: 6.51 L/kg and 6.98 L/kg | AUC(0-inf) [2, 9]: 3.38 µg·h/mL | AUC(0-inf) [2, 10]: 4.13 µg·h/mL | AUC(0-t) [2, 9]: 2.4 µg·h/mL | AUC(0-t) [2, 10]: 2.8 µg·h/mL | C0 ([2]; female, Sprague Dawley, rat, plasma, iv, 1 mg/kg, C0, female rats, GeoMean): 0.333 µg/mL | C0 ([2]; female, Sprague Dawley, rat, plasma, iv, 1 mg/kg, C0, female rats, individual rat): 0.259 µg/mL | clearance [2, 9]: 0.295 L/h/kg | clearance [2, 10]: 0.242 L/h/kg | Cmax ([2]; female, Sprague Dawley, rat, plasma, iv, 1 mg/kg, Cmax, female rats, GeoMean): 0.311 µg/mL | Cmax ([2]; female, Sprague Dawley, rat, plasma, iv, 1 mg/kg, Cmax, female rats, individual rat): 0.296 µg/mL | half-life ([2]; female, Sprague Dawley, rat, plasma, iv, 1 mg/kg, T1/2, female rats, GeoMean): 14.3 h | half-life ([2]; female, Sprague Dawley, rat, plasma, iv, 1 mg/kg, T1/2, female rats, individual rat): 14.1 h | Tmax ([2]; female, Sprague Dawley, rat, plasma, iv, 1 mg/kg, Tmax, female rats, GeoMean): 0.12 h | Vd ([2]; female, Sprague Dawley, rat, plasma, iv, 1 mg/kg, Vss, female rats, GeoMean): 5.73 L/kg | Vd ([2]; female, Sprague Dawley, rat, plasma, iv, 1 mg/kg, Vss, female rats, individual rat): 4.96 L/kg | Vd ([2]; female, Sprague Dawley, rat, plasma, iv, 1 mg/kg, Vz, female rats, GeoMean): 6.08 L/kg | Vd ([2]; female, Sprague Dawley, rat, plasma, iv, 1 mg/kg, Vz, female rats, individual rat): 4.93 L/kg | Overt toxic effects during conduct of PK study ([2]; male and female rats, single dose 1 mg/kg IV, 10 or 50 mg/kg PO): No overt toxic effects were observed | Cmax/D ([2]; male rats, GeoMean (third rat excluded)): 305 ng/mL/mg/kg | AUCinf [2, 11]: 64.0 µg·min/mL and 321 µg·min/mL | AUClast [2, 11]: 46.6 µg·min/mL and 139 µg·min/mL | C0 [2, 11]: 0.443 µg/mL | CL [2, 11]: 0.936 L/h/kg and 0.187 L/h/kg | Cmax [2, 11]: 0.392 µg/mL | Cmax/D [2, 11]: 237 ng/mL/mg/kg and 392 ng/mL/mg/kg | T1/2 [2, 11]: 2.96 h and 31.4 h | Vss [2, 11]: 8.14 L/kg | Vz [2, 11]: 4.00 L/kg and 8.46 L/kg | AUC(0-inf) [2, 12]: 2.38 µg·h/mL | AUC(0-t) [2, 12]: 1.34 µg·h/mL | C0 ([2]; male, Sprague Dawley, rat, plasma, iv, 1 mg/kg, C0, male rats, GeoMean (third rat excluded)): 0.336 µg/mL | C0 ([2]; male, Sprague Dawley, rat, plasma, iv, 1 mg/kg, C0, male rats, individual rat): 0.254 µg/mL | clearance [2, 12]: 0.418 L/h/kg | Cmax ([2]; male, Sprague Dawley, rat, plasma, iv, 1 mg/kg, Cmax, male rats, GeoMean (third rat excluded)): 0.305 µg/mL | Cmax ([2]; male, Sprague Dawley, rat, plasma, iv, 1 mg/kg, Cmax, male rats, individual rat): 0.237 µg/mL | half-life ([2]; male, Sprague Dawley, rat, plasma, iv, 1 mg/kg, T1/2, male rats, GeoMean (third rat excluded)): 9.64 h | Tmax ([2]; male, Sprague Dawley, rat, plasma, iv, 1 mg/kg, Tmax, male rats, GeoMean (third rat excluded)): 0.0833 h | Tmax ([2]; male, Sprague Dawley, rat, plasma, iv, 1 mg/kg, Tmax, male rats, individual rat): 0.0833 h | Vd ([2]; male, Sprague Dawley, rat, plasma, iv, 1 mg/kg, Vss, male rats, GeoMean (third rat excluded)): 5.81 L/kg | Vd ([2]; male, Sprague Dawley, rat, plasma, iv, 1 mg/kg, Vss, male rats, individual rat): 4.14 L/kg | Vd ([2]; male, Sprague Dawley, rat, plasma, iv, 1 mg/kg, Vz, male rats, GeoMean (third rat excluded)): 5.82 L/kg | Mortality (male Nude mice; 0.5 MTD group, five days a week for two weeks, day 7): Two mice died | Condition of other groups (male Nude mice; chronic dosing 0.2 MTD and MTD groups, 14 days): looked healthy | MTD at 14 days [3]: 25 to 50 mg/kg
